Source: PubChem BioAssay
MEKK2 WT-MEK5: raises or lowers MEK5 binding to wildtype human MEKK2 PB1 domain; actives 1.1% (n = 290,000); bead flow cytometry, Alexa488-MEK5 binding to MEKK2 WT; actives lie on both sides; Q9Y2U5; binding response (% of control), % at 10 µM; in the data active means binding response below about 67% or above about 130%
T cell HTS: T cell immune modulation candidate | actives 0.068% (n = 330,000) | 2C CD8+ T cell-vesicle binding, flow cytometry; hits give low values | response (vesicle binding), % at 7 µM;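 active means response, share of CD8 T cells binding vesicles, and their 90th percentile fluorescence all below set limits, cut at about 80% in these data, passing the limit was not always enough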;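 further: values below 100% mean blocked vesicle binding to the CD8+ T cells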
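Read-out – percent CD8+ FL2 mean versus row control · System – murine 2C transgenic CD8+ T lymphocytes · Times – 1.5 h cell–vesicle binding at 37 °C, then 20 min icy labelling · Control set – naked vesicles low, QL9 vesicles with vehicle high · Detection – cytometric PE anti-B7-1 and Alexa647 anti-CD8 signals after 1% paraformaldehyde fixation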
UCH37 DUB inh: inhibitors of human deubiquitinating enzyme UCH37 | AID 588478 | purified proteasome/UCH37, Ub-AMC cleavage fluorescence | actives 0.33% (n = 330,000) | inhibition, % (test concentration not listed) | Q9Y5K5;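 active means mean inhibition over replicate wells above about 20%, limit read from the data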;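 further: 0% = compound-free wells with enzyme and 100% = wells lacking proteasome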
Target sequence (Q9Y5K5 whole entry, looked up): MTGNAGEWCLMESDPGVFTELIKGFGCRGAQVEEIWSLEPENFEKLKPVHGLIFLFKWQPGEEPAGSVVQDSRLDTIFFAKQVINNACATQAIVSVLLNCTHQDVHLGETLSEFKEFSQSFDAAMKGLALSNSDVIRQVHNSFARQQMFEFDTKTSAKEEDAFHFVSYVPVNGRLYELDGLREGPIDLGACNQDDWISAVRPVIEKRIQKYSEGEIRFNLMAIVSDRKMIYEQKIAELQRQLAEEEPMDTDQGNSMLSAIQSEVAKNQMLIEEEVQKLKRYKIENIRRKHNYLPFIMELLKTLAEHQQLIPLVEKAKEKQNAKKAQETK
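Reagent: Ub-AMC substrate; assay system: Proteasome-associated human UCH37 deubiquitinase; controls: no-proteasome and no-compound wells; read-out: % inhibition of Ub-AMC cleavage fluorescence; timing: 30 min preincubation with enzyme, 25 min cleavage at room temperature; signal: AMC fluorescence from Ub-AMC cleavage, excitation 355 nm, emission 460 nm; buffer or medium: Tris-HCl pH 7.4 plus ovalbumin, ATP-MgCl2, DTT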
Rce1 inhib: inhibitors of yeast Ras-converting enzyme; Q03530; yeast membranes, quenched prenylated peptide cleavage fluorescence; calls only; AID 2563; actives 0.27% (n = 290,000);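 active means fall in fluorescence gain of 50% or more versus controls, with final raw signal at or below 3038400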;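 further: plate controls were neutral control wells for no effect and wells lacking membranes for full effect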
Target sequence (Q03530 whole entry, looked up): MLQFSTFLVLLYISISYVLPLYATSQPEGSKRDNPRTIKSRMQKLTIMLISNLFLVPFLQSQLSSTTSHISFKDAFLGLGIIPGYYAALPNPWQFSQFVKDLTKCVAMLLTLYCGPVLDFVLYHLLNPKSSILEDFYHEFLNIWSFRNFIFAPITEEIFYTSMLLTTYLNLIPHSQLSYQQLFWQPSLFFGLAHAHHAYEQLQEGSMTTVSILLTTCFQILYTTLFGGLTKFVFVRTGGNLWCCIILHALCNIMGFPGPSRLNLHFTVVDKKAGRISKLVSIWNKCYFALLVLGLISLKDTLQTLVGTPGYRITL
MEKK3 PB1 HTS: MEKK3-MEK5 PB1 interaction, increase or decrease | Q99759 | bead-based flow cytometry, Alexa488-MEK5 binding to MEKK3; actives lie on both sides; 0 = blocked by unlabeled MEK5, 100 = vehicle | binding response (% of control), % at 10 µM | actives 1.4% (n = 290,000) | AID 1529;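 active means binding response more than 3 SD above or below the average of its plate-row segment, actives on both sides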;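 further: Alexa488 bead fluorescence after subtracting the streptavidin-only scavenger bead signal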
MEKK2mut PB1 HTS: signal of MEK5 binding to mutant human MEKK2 PB1 domain | percent response, % at 10 µM | bead flow cytometry, Alexa488-MEK5 binding to MEKK2 mutant | actives 0.35% (n = 290,000); in the data active means percent response above about 24%, passing the limit was not always enough
MEKK2wt confirm: raises or lowers MEK5 binding to wildtype human MEKK2, retest. shares compounds with MEKK3 PB1 HTS. bead flow cytometry, Alexa488-MEK5 binding to MEKK2 WT; actives lie on both sides. binding response (% of control), % at 10 µM. actives 2.4% (n = 5,900). AID 1892; in the data active means binding response below about 16% or above about 210%; inactive means in between
MEKK2mut-MEK5: signal of MEK5 binding to mutant human MEKK2, retest; shares compounds with MEKK3 PB1 HTS; bead flow cytometry, Alexa488-MEK5 binding to MEKK2 mutant; percent response, % at 10 µM; actives 2% (n = 5,900); in the data active means percent response mostly above about 71%, no sharp cut-off; inactive means mostly below about 38%;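 further: higher means compound restores mutant binding toward wildtype level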
MEKK3-MEK5 inh: confirmation of inhibitors of MEK5 binding to human MEKK3; binding response (% of control), % at 10 µM; bead flow cytometry, Alexa488-MEK5 binding to MEKK3; hits give low values; actives 1.8% (n = 5,900); shares compounds with MEKK3 PB1 HTS;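 active means binding response below 72% of control, or above a set upper limit, though filed actives all read lower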;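 further: 100% = DMSO only wells and 0% = binding blocked by excess unlabeled MEK5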
The depositor's hits bear a star; i = inactive; . = no result given; [ ] = remark or other dose. Shown are actives, neighbours in structure and some others; about 2.5% of the full set was active somewhere.

SMILES	MEKK2 WT-MEK5	T cell HTS	UCH37 DUB inh	Rce1 inhib	MEKK3 PB1 HTS	MEKK2mut PB1 HTS	MEKK2wt confirm	MEKK2mut-MEK5	MEKK3-MEK5 inh
Cc1nn(C)cc1C=NNC(=O)CSc1ccccn1	.	.	5.0	.	.	.	.	.	.
CCCC(CCC(=O)Nc1ccc(C(=O)OC)cc1)C(=O)O (stereo not given)	124.0	132.2	3.1	i	125.0*	13.0	98.0	-3.0	101.0
COc1ccc(/C=C2/SC(=S)N(CC(=O)O)C2=O)cc1OCc1ccc(Cl)cc1	99.0	184.6	18.3	i	103.0	1.0	.	.	.
CCOc1ccc(CCNC(=O)C2CCC(=O)N2CCc2ccccc2)cc1OCC (stereo not given)	-1.0*[inhibitor]	316.7	1.1	i	2.0*[inhibitor]	-26.0	96.0	-5.0	100.0
Cn1ccnc1Sc1ccc(C=O)cc1[N+](=O)[O-]	91.0	155.2	2.7	i	74.0*[inhibitor]	-2.0	94.0	-7.0	96.0
Nc1cc(N)nc(SCC(=O)N2CCCCC2)n1	106.0	814.9	1.2	i	109.0	4.0	.	.	.
Cc1n[nH]c(C)c1N1C(=O)c2cccc3c(N4CCCCCC4)ccc(c23)C1=O	67.0*[inhibitor]	316.7	10.3	i	113.0	40.0*	91.0	-7.0	96.0
CCOc1cc(NC(=S)NCC2CCCO2)c(OCC)cc1NC(=O)c1ccccc1C (stereo not given)	98.0	239.2	4.0	i	103.0	-3.0	.	.	.
CCOC(=O)C(=NNc1ccc(Cl)cc1)Sc1nnc(-c2ccc(OC)cc2)n1C	.	.	4.6	.	.	.	.	.	.
COc1ccccc1N(CC(=O)NCCSc1ccccc1)S(C)(=O)=O	93.0	388.5	1.6	i	95.0	-1.0	.	.	.
CC(=O)[C@]1(O)Cc2c(O)c3c(c(O)c2[C@@H](O[C@H]2C[C@H](N)[C@H](O)[C@H](C)O2)C1)C(=O)c1ccccc1C3=O	25.0*	i	6.1	i	105.0	30.0*	104.0	2.0	101.0
CCN(CC)c1ccc(/C=N/NC(=O)CN2CCCc3ccccc32)cc1	101.0	179.2	.	i	139.0*	-1.0	96.0	-6.0	100.0
CC(=O)Nc1nnc(SCC(=O)N2CCN(Cc3ccccc3)CC2)s1	105.0	i	5.3	i	75.0*[inhibitor]	3.0	103.0	-1.0	103.0
CCCOc1ccc(C=NNc2ccc(C(=O)O)cc2)c(OCCC)c1	.	.	-11.1	.	.	.	.	.	.
CC(N=c1ccccn1C(=O)Nc1ccc(F)cc1)c1ccco1 (stereo not given)	-4.0*[inhibitor]	996.1	0.1	i	0.0*[inhibitor]	-39.0	95.0	-18.0	95.0
O=C1CS/C(=N/N=C/c2c[nH]c3ccccc23)N1	93.0	629.6	.	i	98.0	-5.0	.	.	.
Nc1nonc1C(=O)NCCNCc1ccccc1OCc1ccccc1F	124.0	300.8	7.2	i	123.0*	8.0	113.0	14.0	103.0
COc1cccc(NC(=O)C2CCCN2C(=O)Nc2ccccc2F)c1 (stereo not given)	-2.0*[inhibitor]	205.5	5.1	i	1.0*[inhibitor]	-21.0	99.0	-1.0	100.0
CC(=O)N1CCN(c2ccc(Nc3ncnc4c3oc3ccccc34)cc2)CC1	89.0	176.5	3.7	i	81.0*[inhibitor]	-12.0	106.0	8.0	101.0
COc1ccc(CNc2ncnc3cc(Cl)ccc23)cc1OC	101.0	.	1.2	i	101.0	5.0	.	.	.
O=C(CSc1nnc(Cn2cnc3ccccc32)o1)Nc1cccc2ccccc12	19.0*[inhibitor]	486.0	5.1	i	13.0*[inhibitor]	-15.0	99.0	4.0	104.0
Cc1cc(N/N=C/c2cccc(Cl)c2)nc(NCc2ccccc2)n1	149.0*	104.4	.	i	99.0	35.0	174.0	52.0	110.0
CN(C(=O)COC(=O)C(Cc1ccccc1)NC(=O)c1ccccc1)c1ccccc1 (stereo not given)	106.0	134.4	4.0	i	134.0*	0.0	101.0	-8.0	98.0
COCCNC(=O)C1=NOC(Cn2cc(C#N)c(=O)n(C)c2=O)C1 (stereo not given)	129.0	144.4	0.6	i	145.0*	6.0	100.0	4.0	108.0
COc1ccc(Nc2cc(C)nc3c(C)cccc23)cc1OC	116.0	244.1	9.8	i	111.0	26.0*	109.0	6.0	105.0
SMILES	MEKK2 WT-MEK5	T cell HTS	UCH37 DUB inh	Rce1 inhib	MEKK3 PB1 HTS	MEKK2mut PB1 HTS	MEKK2wt confirm	MEKK2mut-MEK5	MEKK3-MEK5 inh
O=c1cccccc1NCc1ccccc1	96.0	410.1	5.4	i	101.0	-4.0	.	.	.
CCOC(=O)NC(=O)C(C#N)=NNc1c(F)cccc1F	.	.	10.7	.	.	.	.	.	.
O=C(NN=Cc1ccoc1)c1cccc([N+](=O)[O-])c1	.	.	-1.2	.	.	.	.	.	.
CCCCCCCC(=O)NN=C(C)c1c(O)cc(C)oc1=O	.	.	2.4	.	.	.	.	.	.
Cc1ccc(C(C(=O)NC2CCCC2)N(Cc2ccc(F)cc2)C(=O)c2csnn2)o1 (stereo not given)	3.0*[inhibitor]	292.7	0.3	i	3.0*[inhibitor]	-16.0	96.0	-9.0	96.0
N#CCON=CC(=O)Nc1ccc(F)cc1F	.	.	-3.2	.	.	.	.	.	.
CC12CC3CC(C)(C1)CC(C(=O)Nc1nn[nH]n1)(C3)C2	103.0	609.2	-1.1	i	100.0	9.0	.	.	.
Cc1sc(N/N=C/c2ccco2)nc1-c1ccccc1	98.0	119.7	.	i	131.0*	-1.0	106.0	5.0	103.0
Cc1cc(N/N=C/c2ccccc2)nc(NCc2ccccc2)n1	175.0*	240.8	.	i	107.0	32.0	153.0	31.0	111.0
O=C(c1ccccc1)C1C(c2ccccc2)C1[N+](=O)[O-] (stereo not given)	109.0	249.2	-0.4	i	110.0	7.0	.	.	.
Cc1nnc(Nc2ccccc2)n(N)c1=O	-1.0*[inhibitor]	458.1	2.3	i	0.0*[inhibitor]	-21.0	104.0	7.0	104.0
CC(=NNC(=O)c1ccc(Cl)cc1)c1cccc(NC(=O)C(C)C)c1	.	.	4.3	.	.	.	.	.	.
Nc1nonc1-n1nnc(C(=O)NN=Cc2ccccn2)c1CNc1ccccc1	.	.	0.2	.	.	.	.	.	.
Cc1ccc(-c2nc(NCCN(C)C)c3ccccc3n2)cc1	131.0	650.7	-3.2	i	106.0	6.0	.	.	.
Cc1cc(C)c2c(c1)C(=NNS(=O)(=O)c1ccccc1)CCC2	.	.	2.4	.	.	.	.	.	.
CCOC(=O)c1c(C)[nH]c(=S)c(C#N)c1-c1ccc(OC)cc1	108.0	225.5	6.6	i	122.0*	5.0	98.0	0.0	101.0
CN(C)N=Cc1ccc(Sc2ccccc2[N+](=O)[O-])o1	.	.	2.9	.	.	.	.	.	.
CCOC(=O)C1CCN(C(=O)c2cc(S(=O)(=O)N3CCOCC3)c(Cl)cc2Cl)CC1	92.0	436.0	-6.1	i	82.0*[inhibitor]	-4.0	107.0	3.0	104.0
